# In ChEMBL document CHEMBL4725242, “Discovery of GS-9688 (Selgantolimod) as a Potent and Selective Oral Toll-Like Receptor 8 Agonist for the Treatment of Chronic Hepatitis B” (J Med Chem, 2020):
# Activity calls are given as the source filed them.
# Tests used:
# Homo sapiens = species: Homo sapiens; test: Selectivity ratio of EC50 for TLR7 in human cryopreserved PBMC assessed as induction of IFNalpha production to EC50 for TLR8 in human cryopreserved PBMC assessed as induction of IL-12p40 production
# Summary of the method: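 Cryopreserved healthy-donor human PBMC, recovered 2 h at 37°C/5% CO2, then 100k cells/well in RPMI/10% FBS exposed 24 h at 37°C to a 10-point half-log dilution series (0.5% final DMSO). Supernatant IFNα-2a quantified by MSD electrochemiluminescence immunoassay. Normalized to 10 µM GS-9620 positive and DMSO negative controls; EC50 from 4-parameter logistic fit. For the ratio, divided by the IL-12p40 EC50 from the same PBMC screen.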
# [1] = Clearance in cynomolgus monkey hepatic microsomes at 2 uM measured up to 60 mins in presence of NADPH generating system by LC-MS/MS analysis; type: ADME, Macaca fascicularis, Microsome; conditions: liver microsomes
# [2] = Half life in Beagle dog at 0.25 mg/kg, iv administered as 30 mins infusion by HPLC-MS analysis; type: ADME, organism-based, Canis lupus familiaris; conditions: in vivo
# Summary of the method: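 30-min intravenous infusion: Sprague Dawley rats 1 mg/kg, beagle dogs 0.25 mg/kg, cynomolgus monkeys 0.1 mg/kg; n = 3 per species, reported as mean ± SD.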
# [3] = AUC (infinity) in cynomolgus monkey at 3 mg/kg, po administered via gavage by HPLC-MS analysis; type: ADME, organism-based, Macaca fascicularis; parameters: route oral, time infinity, dose 3 mg/kg; conditions: in vivo
# Summary of the method: (§1)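 Oral dosing in 2% ethanol/40% PEG 300/58% 0.01N HCl: Sprague Dawley rats 5 mg/kg, beagle dogs 0.5 mg/kg, cynomolgus monkeys 3 mg/kg.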
# [4] = Oral bioavailability in cynomolgus monkey at 3 mg/kg administered via gavage by HPLC-MS analysis; type: ADME, organism-based, Macaca fascicularis; conditions: in vivo; summary of the method: as §1
# [5] = Drug absorption in cynomolgus monkey at 3 mg/kg, po administered via gavage by HPLC-MS analysis; type: ADME, organism-based, Macaca fascicularis; conditions: in vivo, read-out: Drug absorption; summary of the method: as §1
# [6] = target: T1, Toll-like receptor 8 (Homo sapiens) (UniProt Q9NR97); test: Agonist activity at human TLR8 expressed in HEK293 cells assessed as increase in NF-kappaB activation incubated for 24 hrs by quanti-blue SEAP reporter gene assay; type: cell-based; conditions: filed as agonist
# T1 sequence (whole entry): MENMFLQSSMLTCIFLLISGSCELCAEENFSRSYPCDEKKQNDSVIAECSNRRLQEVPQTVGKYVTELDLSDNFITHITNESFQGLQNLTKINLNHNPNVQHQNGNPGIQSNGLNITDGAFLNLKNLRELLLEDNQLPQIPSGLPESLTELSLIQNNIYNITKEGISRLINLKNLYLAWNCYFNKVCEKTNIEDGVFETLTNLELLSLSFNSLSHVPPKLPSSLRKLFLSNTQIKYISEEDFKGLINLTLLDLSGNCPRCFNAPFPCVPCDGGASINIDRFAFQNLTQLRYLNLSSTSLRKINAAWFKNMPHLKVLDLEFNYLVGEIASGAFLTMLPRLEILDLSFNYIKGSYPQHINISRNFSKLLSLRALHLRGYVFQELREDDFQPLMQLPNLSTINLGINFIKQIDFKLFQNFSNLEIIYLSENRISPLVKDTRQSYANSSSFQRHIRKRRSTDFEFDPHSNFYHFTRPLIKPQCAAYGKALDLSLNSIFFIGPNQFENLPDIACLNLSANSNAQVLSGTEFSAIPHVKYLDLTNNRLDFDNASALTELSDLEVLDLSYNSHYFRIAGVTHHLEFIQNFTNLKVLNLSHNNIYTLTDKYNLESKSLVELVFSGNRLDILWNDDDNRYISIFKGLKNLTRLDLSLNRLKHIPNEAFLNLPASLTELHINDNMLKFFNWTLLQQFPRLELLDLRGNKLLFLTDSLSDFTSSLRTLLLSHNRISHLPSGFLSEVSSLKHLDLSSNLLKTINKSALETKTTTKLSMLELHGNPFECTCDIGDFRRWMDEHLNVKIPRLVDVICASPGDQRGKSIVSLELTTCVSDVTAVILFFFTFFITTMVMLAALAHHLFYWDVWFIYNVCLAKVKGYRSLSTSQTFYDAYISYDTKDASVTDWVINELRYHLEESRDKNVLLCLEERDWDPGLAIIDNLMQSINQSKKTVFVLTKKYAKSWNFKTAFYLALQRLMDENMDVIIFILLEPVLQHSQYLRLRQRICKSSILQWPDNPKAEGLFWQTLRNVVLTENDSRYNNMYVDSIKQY
# Summary of the method: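 HEK293 cells stably expressing human TLR8 reporter. Value taken as the minimum effective concentration (MEC), defined as the concentration giving a 3-fold increase in reporter signal above background.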
# [7] = target: T2, Interferon-induced helicase C domain-containing protein 1 (Homo sapiens) (UniProt Q9BYX4); test: Agonist activity at human MDA5 expressed in HEK293 cells assessed as induction of IFN-inducible ISG54 promoter activity up to 10 uM after overnight incubation by secreted lucia luciferase reporter gene assay; type: cell-based; conditions: dose microM <=10
# T2 sequence (whole entry): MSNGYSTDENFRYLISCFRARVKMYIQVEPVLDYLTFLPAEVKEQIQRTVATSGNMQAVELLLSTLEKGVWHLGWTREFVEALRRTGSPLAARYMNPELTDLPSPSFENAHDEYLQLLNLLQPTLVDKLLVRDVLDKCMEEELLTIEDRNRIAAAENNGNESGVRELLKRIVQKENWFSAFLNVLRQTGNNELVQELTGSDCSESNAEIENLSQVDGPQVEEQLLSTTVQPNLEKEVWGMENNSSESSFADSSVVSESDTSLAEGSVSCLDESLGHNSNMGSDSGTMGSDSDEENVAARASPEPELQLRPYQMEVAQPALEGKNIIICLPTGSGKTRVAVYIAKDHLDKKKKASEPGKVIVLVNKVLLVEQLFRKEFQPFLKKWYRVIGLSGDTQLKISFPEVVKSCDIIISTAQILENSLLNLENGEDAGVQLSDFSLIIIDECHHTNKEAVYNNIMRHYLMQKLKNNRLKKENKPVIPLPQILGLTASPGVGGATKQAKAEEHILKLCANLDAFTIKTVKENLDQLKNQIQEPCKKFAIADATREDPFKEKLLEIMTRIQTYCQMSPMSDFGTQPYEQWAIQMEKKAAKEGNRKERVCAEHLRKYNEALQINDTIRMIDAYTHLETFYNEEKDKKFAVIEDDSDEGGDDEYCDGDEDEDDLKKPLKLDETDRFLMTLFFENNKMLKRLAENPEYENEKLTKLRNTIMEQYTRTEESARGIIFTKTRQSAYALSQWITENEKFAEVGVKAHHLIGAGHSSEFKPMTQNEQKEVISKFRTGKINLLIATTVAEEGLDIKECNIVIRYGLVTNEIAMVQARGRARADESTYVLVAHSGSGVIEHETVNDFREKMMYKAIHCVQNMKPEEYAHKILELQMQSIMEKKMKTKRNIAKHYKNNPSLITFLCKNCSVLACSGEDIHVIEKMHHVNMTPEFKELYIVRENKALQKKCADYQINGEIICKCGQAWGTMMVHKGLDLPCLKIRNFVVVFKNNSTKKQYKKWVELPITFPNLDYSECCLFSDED
# Summary of the method: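 HEK293 cells stably expressing individual human TLRs or other innate immune receptors, used as reporter gene assays. Minimum effective concentration defined as the level giving a 3-fold rise over background.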
smiles,measurement,setting,value
CCCC[C@](C)(CO)Nc1nc(N)nc2cc(F)cnc12 [SELGANTOLIMOD],Ratio EC50,Homo sapiens,> 185
same,CLhep predicted at 2 µM,[1],25 mL/min/kg
same,half-life,[2],1.32 h
same,AUC(0-inf),[3],4.7 nM·h
same,bioavailability,[4],0.3%
same,Fa,[5],100%
same,MEC,[6],49 nM
same,Activity,[7],inactive
